Reference: BindingDB's records for doi:10.1021/jm00151a016 (1986)
Positions of bridges follow the written chain, without caps; N, C: chain ends. Non-standard residues stand in square brackets, D forms with d. Residues, ends and D or L forms follow the SMILES beside them. NMeA = CN[C@@H](C)C(=O)O; Sar = CNCC(=O)O

How the values were obtained:
[1] = target: Vasopressin V1a/V1b receptor (Rattus norvegicus, UniProt P30560+P48974); test: Binding affinity against plasma membrane from rat liver using [3H]-AVP as a radioligand
Sequence of Vasopressin V1a/V1b receptor (P30560 whole entry): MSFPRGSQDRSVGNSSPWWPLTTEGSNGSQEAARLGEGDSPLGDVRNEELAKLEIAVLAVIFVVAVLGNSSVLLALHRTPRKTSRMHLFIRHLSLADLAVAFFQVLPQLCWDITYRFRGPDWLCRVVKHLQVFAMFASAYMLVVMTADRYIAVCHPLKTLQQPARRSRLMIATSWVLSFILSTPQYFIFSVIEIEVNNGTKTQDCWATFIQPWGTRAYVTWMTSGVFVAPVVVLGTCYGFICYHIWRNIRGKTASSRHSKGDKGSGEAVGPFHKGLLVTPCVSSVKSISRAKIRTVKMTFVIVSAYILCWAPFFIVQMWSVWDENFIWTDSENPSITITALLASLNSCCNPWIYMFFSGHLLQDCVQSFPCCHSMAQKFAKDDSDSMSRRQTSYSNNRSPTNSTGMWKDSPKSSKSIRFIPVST
Sequence of Vasopressin V1a/V1b receptor (P48974 whole entry): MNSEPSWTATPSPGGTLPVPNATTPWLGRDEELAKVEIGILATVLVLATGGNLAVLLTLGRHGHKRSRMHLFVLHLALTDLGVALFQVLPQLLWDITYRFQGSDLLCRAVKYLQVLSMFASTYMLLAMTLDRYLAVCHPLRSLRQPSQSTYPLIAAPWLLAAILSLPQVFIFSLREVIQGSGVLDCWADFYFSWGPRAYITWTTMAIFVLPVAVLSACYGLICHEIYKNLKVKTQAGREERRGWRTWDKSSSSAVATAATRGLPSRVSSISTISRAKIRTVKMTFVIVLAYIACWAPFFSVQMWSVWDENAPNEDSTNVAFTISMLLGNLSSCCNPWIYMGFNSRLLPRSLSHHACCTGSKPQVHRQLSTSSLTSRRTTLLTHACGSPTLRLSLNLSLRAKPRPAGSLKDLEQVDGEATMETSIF
In short: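 Competition binding with [3H]AVP to plasma membranes, 30 min incubation; for rat liver membranes the standard medium included bacitracin (1 mg/mL). Apparent KD and slope factor b from weighted nonlinear least-squares fit of displacement curves to logistic curves; [3H]AVP parameters from direct binding. Mean ±SE of two experiments.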

Vasopressin V2 receptor = Vasopressin V2 receptor (Bos taurus, UniProt P48044); test: ChEBML_214690
Sequence of Vasopressin V2 receptor (P48044 whole entry): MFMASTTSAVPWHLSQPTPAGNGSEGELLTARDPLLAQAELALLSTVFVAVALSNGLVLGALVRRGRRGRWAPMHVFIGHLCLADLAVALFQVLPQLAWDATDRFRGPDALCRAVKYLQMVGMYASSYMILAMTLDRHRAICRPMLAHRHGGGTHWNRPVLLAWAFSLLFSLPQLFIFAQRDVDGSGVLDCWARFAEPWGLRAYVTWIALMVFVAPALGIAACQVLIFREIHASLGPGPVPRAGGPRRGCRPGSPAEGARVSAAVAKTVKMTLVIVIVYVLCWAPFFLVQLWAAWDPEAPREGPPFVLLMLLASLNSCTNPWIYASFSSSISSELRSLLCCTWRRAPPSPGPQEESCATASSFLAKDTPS
Source text: Binding affinity against plasma membrane from bovine kidney inner medulla using [3H]AVP as a radioligand

Row | Kd [1] | Kd (Vasopressin V2 receptor) | Structure (SMILES)
1 | 110 nM | 9.4 nM | CC(C)[C@@H]1NC(=O)[C@H](Cc2ccccc2)NC(=O)[C@H](Cc2ccc(O)cc2)NC(=O)[C@@H](N)CSSC[C@@H](C(=O)N(C)CC(=O)N[C@@H](CCCNC(=N)N)C(=O)NCC(N)=O)NC(=O)[C@H](CC(N)=O)NC1=O (H-CYFVNC[Sar]RG-NH2; disulfide 1-6)
2 |  | 9.4 nM | CC(C)[C@H]1NC(=O)[C@H](Cc2ccccc2)NC(=O)[C@@H](Cc2ccc(O)cc2)NC(=O)CCSSC[C@@H](C(=O)N(C)[C@@H](C)C(=O)N[C@@H](CCCN=C(N)N)C(=O)NCC(N)=O)NC(=O)[C@H](CC(N)=O)NC1=O
3 | 110 nM |  | C[C@@H](C(=O)N[C@@H](CCCN=C(N)N)C(=O)NCC(N)=O)N(C)C(=O)[C@@H]1CSSC[C@H](N)C(=O)N[C@@H](Cc2ccccc2)C(=O)N[C@@H](Cc2ccccc2)C(=O)N[C@@H](CCC(N)=O)C(=O)N[C@@H](CC(N)=O)C(=O)N1 (H-CFFQNC[NMeA]RG-NH2; disulfide 1-6)
